From ChEMBL document CHEMBL1127554, “Design, synthesis, and study of 9-substituted ellipticine and 2-methylellipticinium analogues as potential CNS-selective antitumor agents” (1994)

Tests used:
Tumor Cell line [1] = assay: GI50 was measured In vitro as the ratio of the mean activity for all non-CNS tumor cell lines over the mean activity of the CNS tumor subpanel (eight cell lines); type: functional, Homo sapiens
In short: (§1)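 Ratio of the mean activity (μM) over all non-CNS tumour cell lines (ca. 40-50 lines) to the mean activity (μM) of the CNS subpanel (eight lines). Activity was taken from PG vs log concentration curves: GI50 at PG +50%, TGI at PG 0%.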

Tumor Cell line [2] = assay: LC50 was given In vitro as -50% percent growth (PG), measured as concentration of compound required to inhibit disease oriented human tumor cell line panels; Value ranges from 3.02->100; type: functional; details: read-out: LC50 (the source's name)
Tumor Cell line [3] = assay: TGI was given In vitro as 0% percent growth (PG), measured as concentration of compound required to inhibit disease oriented human tumor cell line panels; Value ranges from 0.68->100; type: functional
In short: (§2)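 Human tumour cell line panel; percent growth plotted against log drug concentration to give dose-response curves. GI50 is the concentration giving PG +50%, and TGI the concentration giving PG 0%. Values are mean inhibitory concentrations over the entire panel. PG values at either limit (> or <) are included in the mean.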

Tumor Cell line [4] = assay: GI50 was given In vitro as +50% percent growth (PG), measured as concentration of compound required to inhibit disease oriented human tumor cell line panels; Value ranges from 0.060->100; type: functional
Tumor Cell line [5] = assay: TGI was measured In vitro as the ratio of the mean activity for all non-CNS tumor cell lines over the mean activity of the CNS tumor subpanel (eight cell lines); type: functional, Homo sapiens; in short: as §1
Tumor Cell line [6] = assay: LC50 was given In vitro as -50% percent growth (PG), measured as concentration of compound required to inhibit disease oriented human tumor cell line panels; Value ranges from 16.98->100; type: functional; details: read-out: LC50 (the source's name)
In short: (§3)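 Human tumor cell line panel tested in vitro. Percent growth (PG) plotted against log drug concentration to give dose-response curves. LC50 is the concentration where PG equals -50%; GI50 and TGI are taken at +50% and 0%. Values are means across the full panel, with values beyond the tested limits (> or <) included in the mean.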

Tumor Cell line [7] = assay: GI50 was given In vitro as +50% percent growth (PG), measured as concentration of compound required to inhibit disease oriented human tumor cell line panels;Value ranges from 0.06->100; type: functional
Tumor Cell line [8] = assay: LC50 was given In vitro as -50% percent growth (PG), measured as concentration of compound required to inhibit disease oriented human tumor cell line panels; Value ranges from 5.25->100; type: functional; details: read-out: LC50 (the source's name); in short: as §3
Tumor Cell line [9] = assay: TGI was given In vitro as 0% percent growth (PG), measured as concentration of compound required to inhibit disease oriented human tumor cell line panels; Value ranges from 0.06->100; type: functional
Tumor Cell line [10] = assay: LC50 was given In vitro as -50% percent growth (PG), measured as concentration of compound required to inhibit disease oriented human tumor cell line panels; type: functional; details: read-out: LC50 (the source's name); in short: as §3
Tumor Cell line [11] = assay: GI50 was given In vitro as +50% percent growth (PG), measured as concentration of compound required to inhibit disease oriented human tumor cell line panels; type: functional; in short: as §2
Tumor Cell line [12] = assay: TGI was given In vitro as 0% percent growth (PG), measured as concentration of compound required to inhibit disease oriented human tumor cell line panels; type: functional; in short: as §2
[13] = GI50 was measured in vitro as the ratio of the mean activity for all non-CNS tumor cell lines over the mean activity of the CNS tumor subpanel (eight cell lines); type: functional; in short: as §1
[14] = LC50 was measured in vitro as the ratio of the mean activity for all non-CNS tumor cell lines over the mean activity of the CNS tumor subpanel (eight cell lines); type: functional
In short: (§4)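 Same PG dose-response panel. LC50 (μM) is averaged separately over the non-CNS lines (ca. 40-50 lines) and the CNS subpanel (eight lines). The ratio is the non-CNS mean divided by the CNS mean.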

Tumor Cell line [15] = assay: TGI was given in vitro as 0% percent growth (PG), measured as concentration of compound required to inhibit disease oriented human tumor cell line panels; Value ranges from 2.75-41.69; type: functional; in short: as §2
Tumor Cell line [16] = assay: GI50 was given in vitro as +50% percent growth (PG), measured as concentration of compound required to inhibit disease oriented human tumor cell line panels; Value ranges from 1.55-16.6; type: functional; in short: as §2
Tumor Cell line [17] = assay: LC50 was given in vitro as -50% percent growth (PG), measured as concentration of compound required to inhibit disease oriented human tumor cell line panels; Value ranges from 5.75->100; type: functional; details: read-out: LC50 (the source's name); in short: as §3
[18] = TGI was measured in vitro as the ratio of the mean activity for all non-CNS tumor cell lines over the mean activity of the CNS tumor subpanel (eight cell lines); type: functional; in short: as §1
Tumor Cell line [19] = assay: LC50 was measured In vitro as the ratio of the mean activity for all non-CNS tumor cell lines over the mean activity of the CNS tumor subpanel (eight cell lines); type: functional, Homo sapiens; in short: as §4
Tumor Cell line [20] = assay: TGI was given In vitro as 0% percent growth (PG), measured as concentration of compound required to inhibit disease oriented human tumor cell line panels; Value ranges from 2-5.50; type: functional; in short: as §2
Tumor Cell line [21] = assay: LC50 was given In vitro as -50% percent growth (PG), measured as concentration of compound required to inhibit disease oriented human tumor cell line panels; Value ranges from 4.09->100; type: functional; details: read-out: LC50 (the source's name); in short: as §3
Tumor Cell line [22] = assay: GI50 was given In vitro as +50% percent growth (PG), measured as concentration of compound required to inhibit disease oriented human tumor cell line panels; Value ranges from 0.62-2.95; type: functional; in short: as §2
Tumor Cell line [23] = assay: GI50 was given In vitro as +50% percent growth (PG), measured as concentration of compound required to inhibit disease oriented human tumor cell line panels; Value ranges from 0.32-2; type: functional; in short: as §2
Tumor Cell line [24] = assay: TGI was given In vitro as 0% percent growth (PG), measured as concentration of compound required to inhibit disease oriented human tumor cell line panels; Value ranges from 3.47->100; type: functional
Tumor Cell line [25] = assay: GI50 was given In vitro as +50% percent growth (PG), measured as concentration of compound required to inhibit disease oriented human tumor cell line panels; Value ranges from 0.43->100; type: functional
Tumor Cell line [26] = assay: LC50 was given In vitro as -50% percent growth (PG), measured as concentration of compound required to inhibit disease oriented human tumor cell line panels; Value ranges from 7.94->100; type: functional; details: read-out: LC50 (the source's name)

Compound: CCOc1ccc2[nH]c3c(C)c4cc[n+](C)cc4c(C)c3c2c1.[I-]
- GI50 ratio (Tumor Cell line [1]): 7.9
- CC50 (Tumor Cell line [2]): > 55 µM
- TGI (Tumor Cell line [3]): > 12 µM
- GI50 (Tumor Cell line [4]): > 1.17 µM
- TGI ratio (Tumor Cell line [5]): 9.54

Compound: Cc1c2cc[n+](C)cc2c(C)c2c1[nH]c1ccc(Oc3ccccc3)cc12.[I-]
- GI50 ratio (Tumor Cell line [1]): 3.05
- CC50 (Tumor Cell line [6]): > 93.3 µM
- TGI ratio (Tumor Cell line [5]): 2.06

Compound: Cc1c2cc[n+](C)cc2c(C)c2c1[nH]c1ccc(OC(C)C)cc12.[I-]
- GI50 (Tumor Cell line [7]): > 1.62 µM
- CC50 (Tumor Cell line [8]): > 58.9 µM
- GI50 ratio (Tumor Cell line [1]): 8.35
- TGI (Tumor Cell line [9]): > 13.2 µM
- TGI ratio (Tumor Cell line [5]): 6.49

Compound: CC(=O)[O-].Cc1c2cc[n+](C)cc2c(C)c2c1[nH]c1ccc(OC(C)(C)C)cc12
- GI50 ratio (Tumor Cell line [1]): 1
- CC50 (Tumor Cell line [10]): > 100 µM
- GI50 (Tumor Cell line [11]): > 100 µM
- TGI (Tumor Cell line [12]): > 100 µM
- TGI ratio (Tumor Cell line [5]): 1

Compound: Cc1c2ccncc2c(C)c2c1[nH]c1ccc(Oc3ccccc3)cc12
- GI50 ratio [13]: 0.82
- LC50 ratio [14]: 0.88 µM
- TGI (Tumor Cell line [15]): 6.03 µM
- GI50 (Tumor Cell line [16]): 2.63 µM
- CC50 (Tumor Cell line [17]): > 19.5 µM
- TGI ratio [18]: 0.81

Compound: Cc1c2ccncc2c(C)c2c1[nH]c1ccc(OCC(F)(F)F)cc12
- GI50 ratio (Tumor Cell line [1]): 0.63
- LC50 ratio (Tumor Cell line [19]): 0.74
- TGI (Tumor Cell line [20]): 3.24 µM
- CC50 (Tumor Cell line [21]): > 8.13 µM
- GI50 (Tumor Cell line [22]): 1.58 µM
- TGI ratio (Tumor Cell line [5]): 0.73

Compound: Cc1c2ccncc2c(C)c2c1[nH]c1ccc(OC(C)C)cc12
- CC50 (Tumor Cell line [8]): > 6.61 µM
- GI50 ratio (Tumor Cell line [1]): 0.78
- GI50 (Tumor Cell line [23]): 1.32 µM
- TGI ratio (Tumor Cell line [5]): 0.9

Compound: CC(=O)[O-].Cc1c2cc[n+](C)cc2c(C)c2c1[nH]c1ccc(OC(C)C)cc12
- TGI (Tumor Cell line [24]): > 23.4 µM
- GI50 ratio (Tumor Cell line [1]): 2.99
- GI50 (Tumor Cell line [25]): > 3.8 µM
- CC50 (Tumor Cell line [26]): > 66.1 µM
- TGI ratio (Tumor Cell line [5]): 2.09

Compound: CC(=O)[O-].Cc1c2cc[n+](C)cc2c(C)c2c1[nH]c1ccc(O)cc12 [ELLIPTINIUM ACETATE]
- GI50 ratio (Tumor Cell line [1]): 6.28
- CC50 (Tumor Cell line [10]): > 100 µM
- TGI ratio (Tumor Cell line [5]): 9.34
